Cav3 T inh: human Cav3.2 channel inhibition, primary screen | AID 449739 | Cav3.2-expressing cells, Fluo-4 calcium fluorescence FDSS; active compounds read low | O95180 | actives 4% (n = 100,000) | B-score at 10 µM;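 active means single-dose well whose peak fluorescence ratio is a statistical outlier from its plate by either plate-standardised score or position-corrected B-score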
EphB4 ephrin blk: blocks human EphB4 binding to ephrin-B2; inhibition, % at 7 µM; actives 0.15% (n = 97,000); EphB4 LBD / TNYL-RAW-Alexa532 peptide, fluorescence polarization;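 active means inhibition above the screen-wide mean inhibition plus 3 SD, cut at about 15% in these data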
Rev-RRE block: disrupts HIV-1 Rev binding to RRE RNA; Rev peptide-RRE RNA binding, FRET; inhibition, % at 8 µM; actives 0.79% (n = 97,000); P05866;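 active means inhibition above the screen-wide mean plus 3 SD, cut at about 35% in these data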
Target sequence (P05866 whole entry, looked up): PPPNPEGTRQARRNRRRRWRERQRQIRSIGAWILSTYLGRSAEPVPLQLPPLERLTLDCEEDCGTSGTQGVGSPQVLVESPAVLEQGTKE
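Material: labelled RRE RNA duplex and labelled Rev peptide / Buffer or medium: HEPES pH 7.5 salt buffer with EDTA / Compound dosing: single point, 8 µM final nominal compound concentration / Benchmarks: DMSO low control, neomycin B high control / Timing: 5 min preincubation and 15 min binding, 25 °C / Technique: FRET fluorescence readout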
DAT uptake mod: modulates human dopamine transporter uptake under cocaine. LLC-PK1 hDAT cells, [14C]-dopamine uptake with cocaine IC80; actives deviate in either direction. B-score at 10 µM. AID 449768. Q01959. actives 1.3% (n = 110,000);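 active means Z score or B-score, a plate-position-corrected score, falls beyond the plate's 99.7% confidence bounds, in either direction; inactive means both scores lie inside the 99.7% bounds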
Target sequence (Q01959 whole entry, looked up): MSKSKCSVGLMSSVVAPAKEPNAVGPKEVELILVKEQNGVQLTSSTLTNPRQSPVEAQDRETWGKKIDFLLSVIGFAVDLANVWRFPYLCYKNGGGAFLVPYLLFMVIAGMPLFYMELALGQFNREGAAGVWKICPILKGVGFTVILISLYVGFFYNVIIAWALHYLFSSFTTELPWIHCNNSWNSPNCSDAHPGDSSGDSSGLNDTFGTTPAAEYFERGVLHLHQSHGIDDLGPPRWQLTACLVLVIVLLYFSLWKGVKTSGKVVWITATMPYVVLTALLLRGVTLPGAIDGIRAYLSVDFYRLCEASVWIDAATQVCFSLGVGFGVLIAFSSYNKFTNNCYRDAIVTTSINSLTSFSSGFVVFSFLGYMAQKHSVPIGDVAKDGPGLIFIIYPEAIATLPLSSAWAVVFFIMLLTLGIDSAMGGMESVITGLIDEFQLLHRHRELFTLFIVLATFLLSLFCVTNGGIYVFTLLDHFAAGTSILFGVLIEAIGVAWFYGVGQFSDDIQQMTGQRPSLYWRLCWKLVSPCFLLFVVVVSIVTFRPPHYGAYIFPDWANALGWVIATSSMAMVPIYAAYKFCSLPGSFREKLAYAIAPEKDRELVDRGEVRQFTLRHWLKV
Each line names hits and unclear results; the compound was inactive in the other large screens; [ ] = another dose, or the depositor's remark. Sampled rows, rich in hits. Any-hit rate of the full collection: about 5.4%.

CCOC(=O)CN1C(=O)N[C@@H](c2ccccc2)C(C(=O)OC)=C1C	none (no result: EphB4 ephrin blk, Rev-RRE block)
Cc1cccc2cc3c(N)c(C#N)sc3nc12	none
Cc1ccccc1N1C(=O)c2ccccc2N2C(=O)c3ccccc3C12 (stereo unspecified)	Cav3 T inh -4.3
COC(=O)C1=C(C(=O)OC)[C@@H]2N(C)c3ccc(OC)cc3[C@@]23C[C@@H](C(=O)OC)N=C3N1	none (no result: EphB4 ephrin blk, Rev-RRE block)
O=C(C1=C[C@H](c2csc3ccccc23)C[C@H](OCCCCO)O1)N1CCN(Cc2ccc3c(c2)OCO3)CC1	DAT uptake mod 2.63 (no result: EphB4 ephrin blk, Rev-RRE block)
Cc1ccc(-c2nc(Nc3ccccc3)n[nH]2)cc1	DAT uptake mod -3
CCOC(=O)c1c(CN(CC)CC)oc2cc(Br)c(O)cc12	DAT uptake mod 4.1
CCCc1nc(C(C)(C)O)c(C(=O)O)n1Cc1ccc(-c2ccccc2-c2nn[nH]n2)cc1	none (no result: Cav3 T inh, EphB4 ephrin blk, Rev-RRE block)
CCNc1nc(NCC)nc(C(=O)OCCO)n1	none
CCOC(=O)CC(=O)Nc1nc2ccccc2s1	none
CCCCC1=CC2=CC(=O)C(C)(OC(=O)CC)C(=O)C2=CN1Cc1ccc2c(c1)OCO2 (stereo unspecified)	none (no result: EphB4 ephrin blk, Rev-RRE block)
COc1ncccc1-c1nnn(-c2ccc(C)cc2)n1	none (no result: EphB4 ephrin blk, Rev-RRE block)
COc1ccc(-c2cc(C(=O)Nc3cc(OC)cc(C(=O)Nc4cccc(C(F)(F)F)c4)c3)[nH]n2)cc1	none (no result: EphB4 ephrin blk, Rev-RRE block)
CCN(CC)S(=O)(=O)c1cccc(NC(=O)C(=O)c2c(-c3ccccc3)cc3ccccn23)c1	none (no result: Cav3 T inh, DAT uptake mod)
COc1ccc(-c2cc(C(F)(F)F)n3nc(C(=O)NCc4ccco4)cc3n2)cc1OC	none
CC1=C(C(=O)OCc2ccccc2)C(c2ccc(C)o2)C2=C(CCCC2=O)N1 (stereo unspecified)	none (no result: EphB4 ephrin blk, Rev-RRE block)
O=C(c1ccco1)N1CCN(S(=O)(=O)c2cccc(C(F)(F)F)c2)CC1	DAT uptake mod -1.75
CCOc1ccc(Cn2nnc(C(=O)NCc3ccc(OC)cc3)c2N)cc1	Cav3 T inh -5.21
Cc1ccc(C(=O)N/N=C/c2nc3ccccc3n2C)cc1	none
S=C(N=Nc1ccccc1)NNc1ccccc1	none (no result: EphB4 ephrin blk, Rev-RRE block)
CC1=C(C(=O)OCCOc2ccccc2)C(c2ccc(C)o2)C2=C(CC(C)(C)CC2=O)N1 (stereo unspecified)	Cav3 T inh -7.15, DAT uptake mod 3.66
CCOC(=O)Cn1nnnc1CN(Cc1ccc(OC)cc1)Cc1cc2cc(CC)ccc2[nH]c1=O	Cav3 T inh -5.38
COc1cc(N2CCCC2)c(OC)cc1/C=c1/sc2nc3ccccc3n2c1=O	Rev-RRE block 133[fluorescence artefact?] (no result: Cav3 T inh, DAT uptake mod)
O=C(c1ccccc1)c1cnc(Nc2ccccc2Cl)s1	none
N#CC(C(=O)NCc1ccco1)c1nc2ccccc2nc1N1CCOCC1 (stereo unspecified)	Cav3 T inh -3.6
Cc1cc(Oc2ccccc2F)nc(NCc2ccccc2)n1	none
CC(C)NC(=O)CSc1nnc(-c2ccncc2)n1-c1ccccc1	none
COc1ccc(Oc2nc(SC)nc3ccccc23)cc1	none
O=C(Nc1ccccc1)c1ccc(Cn2cc(C(F)(F)F)ccc2=O)cc1	none
Cc1ccc(Cl)cc1NC(=O)CC1NCCNC1=O (stereo unspecified)	none
Cc1ccc(CN(C(=O)C(F)(F)F)C(C(=O)NC2CCCCC2)c2ccco2)cc1 (stereo unspecified)	Cav3 T inh -5.39
COc1cc(N)c(Cl)cc1C(=O)N[C@@H]1CCN(CCCOc2ccc(F)cc2)C[C@@H]1OC	none (no result: EphB4 ephrin blk, Rev-RRE block)
COc1ccc2occ(C(C)=O)c2c1	none
O=C(NCC1CCCC(CNC(=O)N2CCc3ccccc32)C1)N1CCc2ccccc21 (stereo unspecified)	Cav3 T inh -5
[O-]C1=N/[N+](=C/c2ccccc2Cl)CC1	none
Cc1ccnc(NS(=O)(=O)c2ccc(NC(=O)C34CC5CC(C)(CC(C)(C5)C3)C4)cc2)n1	DAT uptake mod 2.77
Cc1ccc(S(=O)(=O)Nc2cc(C(=O)Nc3cc(C)cc(C)c3)ccc2Cl)cc1	Cav3 T inh -5.3
Oc1c(Cl)cc(Cl)cc1Sc1cc(Cl)cc(Cl)c1O	DAT uptake mod -4.27 (no result: Cav3 T inh, EphB4 ephrin blk, Rev-RRE block)
Cc1ccc(N2CCN(C(=O)c3ccccc3)CC2)c(C)c1	none
C=CCn1c(=O)c2ccccc2n2c(SCc3nc4ccccc4s3)nnc12	DAT uptake mod 3.56
Cc1ccccc1C(=O)Nc1nc(=S)ss1	Cav3 T inh -4.97
CC(SCc1ccccc1)C(=O)NN=C1CCN(C)CC1 (stereo unspecified)	none
Cc1ccc(NC(=O)COC(=O)c2ccc3c(c2)NC(=O)C2CCCN32)cc1 (stereo unspecified)	none
O=C(Nc1ccccc1C(F)(F)F)c1cc(S(=O)(=O)N2CCOCC2)ccc1F	none
CCOc1ccc(Nc2nc(Cc3nnc(SCC(=O)c4ccc(C)c(C)c4)o3)cs2)cc1	none
Cc1ccc(S(=O)(=O)c2c(COC(=O)c3ccc(Cl)cc3)c(-c3ccccc3)nn2C)cc1	Rev-RRE block 73
CCOC(=O)c1cncc(C(=O)O)c1	none
CCCn1nnc(NC(=O)COc2ccc(C3CCCCC3)cc2)n1	none
CC1CCCCC1NC(=O)c1ccc(N2CCCC2=O)cc1 (stereo unspecified)	Cav3 T inh -5.13
CCn1c(SCC(=O)Nc2sc3c(c2C#N)CCCC3)nnc1-c1ccncc1	EphB4 ephrin blk 17
Cc1ccc2nc(SCC(=O)N3CCOCC3)[nH]c2c1	none
CCCn1c(NCc2cc(C)ccc2O)nc2ccccc21	Cav3 T inh -7.01
CCCn1c(SCC(=O)Nc2ccccc2-c2ccccc2)nnc1-c1ccoc1C	Cav3 T inh -5.88 (no result: EphB4 ephrin blk, Rev-RRE block)
O=C(c1ccco1)N(CCC(c1ccccc1)c1ccco1)Cc1ccc(F)cc1 (stereo unspecified)	Cav3 T inh -3.9
CCc1cc(C(=O)COc2ccccc2F)c(O)cc1O	Cav3 T inh -9
CC(=O)c1ccc(N2CCN(C(=O)c3ccc(Br)cc3)CC2)c(F)c1	EphB4 ephrin blk 20.6
Cc1nn2c(N3CCN(C(=O)c4ccco4)CC3)cc(C(C)(C)C)nc2c1-c1ccccc1	Cav3 T inh -6.69
O=C(O)c1ccc2c(c1)OCCO2	none
CC1CCN(CC(O)COCCC23CC4CC(CC(C4)C2)C3)CC1 (stereo unspecified)	none
O=C(NCCc1c[nH]c2ccccc12)c1ccc(S(=O)(=O)NCc2ccco2)cc1	DAT uptake mod -7.7
COc1ccc(CNC(=O)Oc2ccccc2)cc1Cl	Cav3 T inh -5.2
C#CCNC(=O)C1=C[C@H](c2cn(C(C)=O)c3ccccc23)C[C@H](OCc2ccc(CO)cc2)O1	none (no result: EphB4 ephrin blk, Rev-RRE block)
CCCN(CCC)c1nc2ccccc2nc1C(C#N)C(=O)OC(C)COC (stereo unspecified)	Cav3 T inh -7.7
N#Cc1c(C(F)(F)F)cc(-c2ccccc2)[nH]c1=O	none
CCOc1cc(/C=C(/C#N)c2nc3ccccc3[nH]2)ccc1Oc1ccc([N+](=O)[O-])cn1	none
CC1=CC(C)(C)N2C(=O)C3(C(C#N)=C(N)Oc4cc(O)ccc43)c3cccc1c32 (stereo unspecified)	Cav3 T inh -6.22
O=c1[nH]c(Cn2nnc(-c3ccccc3)n2)nc2scc(-c3ccccc3)c12	none
CCOc1cccc2cc(-c3nnc(NCc4ccco4)s3)c(=O)oc12	none
CC(C)CC(=O)Nc1nc(=S)ss1	Cav3 T inh -5.64

Screens (PubChem BioAssay)
